# ChEMBL document CHEMBL3576866, “Discovery of a Cyclic Boronic Acid β-Lactamase Inhibitor (RPX7009) with Utility vs Class A Serine Carbapenemases” (J Med Chem, 2015)
# pKi: −log10 of the molar value. The source made the active and inactive calls. No cut-off for these calls is given here.
# Experiments:
# Escherichia coli [1] = test: microbe, parasite or virus in culture; conditions: EC1007
# Klebsiella pneumoniae [2] = test: Antibacterial activity against Klebsiella pneumoniae KP1004 expressing KPC2/TEM1/SHV11 by broth microdilution method; type: functional
# Klebsiella pneumoniae [3] = test: Antibacterial activity against Klebsiella pneumoniae KP1084 expressing KPC3/SHV-11/TEM-1 by broth microdilution method; type: functional
# Klebsiella oxytoca [4] = test: Antibacterial activity against Klebsiella oxytoca KX1017 expressing KPC2/OXA2/SHV30 by broth microdilution method; type: functional
# Klebsiella pneumoniae [5] = test: Antibacterial activity against Klebsiella pneumoniae KP1083 expressing KPC3/SHV-1/TEM-1 by broth microdilution method; type: functional
# Klebsiella pneumoniae [6] = test: Antibacterial activity against Klebsiella pneumoniae KP1088 expressing KPC3/SHV-11/TEM-1 by broth microdilution method; type: functional
# Klebsiella pneumoniae [7] = test: Antibacterial activity against Klebsiella pneumoniae KP1087 expressing KPC2/CTX-M-15/SHV-11/TEM-1 by broth microdilution method; type: functional
# Enterobacter cloacae = test: Antibacterial activity against Enterobacter cloacae ECL1058 expressing KPC3/SHV-11/TEM-1 by broth microdilution method; type: functional
# Klebsiella pneumoniae [8] = test: Antibacterial activity against Klebsiella pneumoniae KP1008 expressing KPC2 by broth microdilution method; type: functional
# Klebsiella pneumoniae [9] = test: Antibacterial activity against Klebsiella pneumoniae KP1082 expressing KPC2/SHV-1 by broth microdilution method; type: functional
# Klebsiella oxytoca [10] = test: Antibacterial activity against Klebsiella oxytoca KX1019 expressing KPC2/OXA2 by broth microdilution method; type: functional
# Klebsiella oxytoca [11] = test: microbe, parasite or virus in culture; conditions: KX1001
# Escherichia coli [12] = test: microbe, parasite or virus in culture; conditions: EC1008
# Klebsiella pneumoniae [13] = test: microbe, parasite or virus in culture; conditions: KP1009
# Escherichia coli [14] = test: microbe, parasite or virus in culture; conditions: EC1011
# Escherichia coli [15] = test: microbe, parasite or virus in culture; conditions: EC1009
# Klebsiella pneumoniae [16] = test: microbe, parasite or virus in culture; conditions: KP1011
# Klebsiella aerogenes = test: microbe, parasite or virus in culture; conditions: EA1028
# Klebsiella pneumoniae [17] = test: microbe, parasite or virus in culture; conditions: KP1010
# Klebsiella pneumoniae [18] = test: microbe, parasite or virus in culture; conditions: KP1005
# [19] = Competitive inhibition of Escherichia coli RTEM-1
# [20] = Inhibition of Escherichia coli MV1183 TEM-1 using nitrocefin as substrate preincubated for 10 mins followed by substrate addition measured for 500 secs
# Klebsiella pneumoniae [21] = test: Antibacterial activity against Klebsiella pneumoniae KP1004 by broth microdilution method; type: functional, organism-based
# [22] = biological target: Beta-lactamase (Klebsiella pneumoniae) (UniProt Q93LQ9); test: Inhibition of Klebsiella pneumoniae KP1004 KPC 2 carbapenemase assessed as minimum concentration required to reduce biapenem MIC from […] ug/ml to 1 ug/mL by broth microdilution method
# Chain of Beta-lactamase (Klebsiella pneumoniae) (Q93LQ9 as listed by the source): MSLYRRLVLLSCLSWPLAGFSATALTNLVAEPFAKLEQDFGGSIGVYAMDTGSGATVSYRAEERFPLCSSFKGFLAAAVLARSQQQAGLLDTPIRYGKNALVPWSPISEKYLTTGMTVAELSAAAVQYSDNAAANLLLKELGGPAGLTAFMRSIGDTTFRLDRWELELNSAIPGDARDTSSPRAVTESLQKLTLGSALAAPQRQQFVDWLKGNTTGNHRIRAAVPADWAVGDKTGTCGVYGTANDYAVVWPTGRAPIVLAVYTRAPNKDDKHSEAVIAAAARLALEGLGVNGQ
# Klebsiella pneumoniae [23] = test: Antibacterial activity against Klebsiella pneumoniae KP1074 in Swiss webster neutropenic mouse lung infection model assessed as change in log10 CFU in lung at 50 mg/kg, ip administered every 2 hrs starting at 2 hrs postinfection measured after 24 hrs relative to control; type: functional
# In short: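 Swiss Webster mice made neutropenic with cyclophosphamide and infected intratracheally under isoflurane with KP1074. […] Lungs harvested 24 h after the start of treatment, homogenized and plated for CFU.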
# [24] = Inhibition of Escherichia coli recombinant KPC-2 assessed as substrate nitrocefin degradation preincubated for 10 mins followed by substrate addition measured every 10 secs for 10 mins by spectrophotometric analysis
# In short: (§1)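 β-Lactamases purified from overexpressing recombinant E. coli. Enzyme preincubated with inhibitor at varying concentrations for 10 min at room temperature in 50 mM Na phosphate pH 7.0, 0.1 mg/mL BSA. Then 50 μM nitrocefin (final) added and cleavage read at 490 nm every 10 s for 10 min. Ki derived by the Waley method.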
# [25] = Inhibition of Escherichia coli recombinant SHV-12 assessed as substrate nitrocefin degradation preincubated for 10 mins followed by substrate addition measured every 10 secs for 10 mins by spectrophotometric analysis
# In short: as §1
# [26] = Inhibition of Escherichia coli recombinant TEM-10 assessed as substrate nitrocefin degradation preincubated for 10 mins followed by substrate addition measured every 10 secs for 10 mins by spectrophotometric analysis
# In short: as §1
# [27] = Inhibition of Escherichia coli recombinant P99 assessed as substrate nitrocefin degradation preincubated for 10 mins followed by substrate addition measured every 10 secs for 10 mins by spectrophotometric analysis
# In short: as §1
# [28] = Inhibition of Escherichia coli recombinant CTX-M-15 assessed as substrate nitrocefin degradation preincubated for 10 mins followed by substrate addition measured every 10 secs for 10 mins by spectrophotometric analysis
# In short: as §1
# [29] = Inhibition of Escherichia coli recombinant CMY-2 assessed as substrate nitrocefin degradation preincubated for 10 mins followed by substrate addition measured every 10 secs for 10 mins by spectrophotometric analysis
# In short: as §1
# Klebsiella pneumoniae [30] = test: Antibacterial activity against Klebsiella pneumoniae KP1074 in Swiss webster neutropenic mouse lung infection model assessed as change in log10 CFU in lung at 100 mg/kg, ip administered every 2 hrs starting at 2 hrs postinfection measured after 24 hrs relative to control; type: functional
# In short: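 Neutropenic (cyclophosphamide) Swiss Webster mice infected intratracheally under isoflurane anesthesia with K. pneumoniae KP1074. […] Lungs removed 24 h after start of treatment, homogenized and plated for bacterial counts (CFU).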
structure (smiles),measurement,setting,value
C[C@@H](O)[C@H]1C(=O)N2C(C(=O)O)=C(S[C@@H]3CN[C@H](C(=O)Nc4cccc(C(=O)O)c4)C3)[C@H](C)[C@H]12,MIC,Escherichia coli [1],8 µg/mL
same,MIC,Klebsiella pneumoniae [2],32 µg/mL
same,MIC,Klebsiella pneumoniae [3],> 64 µg/mL
same,MIC,Klebsiella oxytoca [4],16 µg/mL
same,MIC,Klebsiella pneumoniae [5],32 µg/mL
same,MIC,Klebsiella pneumoniae [6],16 µg/mL
same,MIC,Klebsiella pneumoniae [7],> 64 µg/mL
same,MIC,Enterobacter cloacae,32 µg/mL
same,MIC,Klebsiella pneumoniae [8],8 µg/mL
same,MIC,Klebsiella pneumoniae [9],4 µg/mL
same,MIC,Klebsiella oxytoca [10],16 µg/mL
CO/N=C(\C(=O)N[C@@H]1C(=O)N2C(C(=O)[O-])=C(C[N+]3(C)CCCC3)CS[C@H]12)c1csc(N)n1,MIC,Klebsiella oxytoca [11],4 µg/mL
same,MIC,Escherichia coli [12],> 64 µg/mL
same,MIC,Klebsiella pneumoniae [13],> 64 µg/mL
same,MIC,Escherichia coli [14],8 µg/mL
same,MIC,Escherichia coli [15],8 µg/mL
same,MIC,Klebsiella pneumoniae [16],64 µg/mL
same,MIC,Klebsiella aerogenes,> 64 µg/mL
same,MIC,Klebsiella pneumoniae [17],2 µg/mL
same,MIC,Klebsiella pneumoniae [18],64 µg/mL
CC(=O)NC(Cc1cccc(C(=O)O)c1)B(O)O (stereo not drawn),pKi,[19],6.96
O=C(Cc1ccccc1)NC(Cc1cccc(C(=O)O)c1)B(O)O (stereo not drawn),pKi,[20],8.22
CC(=O)NC(Cc1cccc(C(=O)O)c1O)B(O)O (stereo not drawn),pKi,[20],7.89
CC(=O)N[C@H]1CC[C@@H](CC(=O)O)OB1O,Activity,Klebsiella pneumoniae [21],inactive
same,MEC,[22],0.3 µg/mL
NCCSCC(=O)N[C@H]1CC[C@@H](CC(=O)O)OB1O,Activity,Klebsiella pneumoniae [21],inactive
same,MEC,[22],0.3 µg/mL
N[C@H](C(=O)N[C@H]1CC[C@@H](CC(=O)O)OB1O)c1ccccc1,Activity,Klebsiella pneumoniae [21],inactive
same,MEC,[22],0.3 µg/mL
Nc1cc(CC(=O)N[C@H]2CC[C@@H](CC(=O)O)OB2O)ccn1,Activity,Klebsiella pneumoniae [21],inactive
same,MEC,[22],0.04 µg/mL
Nc1nc(CC(=O)N[C@H]2CC[C@@H](CC(=O)O)OB2O)cs1,Activity,Klebsiella pneumoniae [21],inactive
same,MEC,[22],0.61 µg/mL
O=C(O)C[C@@H]1CC[C@H](NC(=O)C(O)c2ccccc2)B(O)O1 (stereo partly drawn),Activity,Klebsiella pneumoniae [21],inactive
same,MEC,[22],0.61 µg/mL
O=C(O)C[C@@H]1CC[C@H](NC(=O)C2CC2)B(O)O1,Activity,Klebsiella pneumoniae [21],inactive
same,MEC,[22],0.15 µg/mL
O=C(O)C[C@@H]1CC[C@H](NC(=O)CCc2ccccc2)B(O)O1,Activity,Klebsiella pneumoniae [21],inactive
same,MEC,[22],0.3 µg/mL
O=C(O)C[C@@H]1CC[C@H](NC(=O)C[C@H]2CCCCN2)B(O)O1,Activity,Klebsiella pneumoniae [21],inactive
same,MEC,[22],0.15 µg/mL
O=C(O)C[C@@H]1CC[C@H](NC(=O)Cc2cccc(O)c2)B(O)O1,Activity,Klebsiella pneumoniae [21],inactive
same,MEC,[22],1.25 µg/mL
O=C(O)C[C@@H]1CC[C@H](NC(=O)Cc2ccccc2)B(O)O1,Activity,Klebsiella pneumoniae [21],inactive
same,MEC,[22],0.15 µg/mL
O=C(O)C[C@@H]1CC[C@H](NC(=O)Cc2ccccc2O)B(O)O1,Activity,Klebsiella pneumoniae [21],inactive
same,MEC,[22],0.16 µg/mL
O=C(O)C[C@@H]1CC[C@H](NC(=O)Cc2ccccn2)B(O)O1,Activity,Klebsiella pneumoniae [21],inactive
same,MEC,[22],0.15 µg/mL
O=C(O)C[C@@H]1CC[C@H](NC(=O)Cc2cccnc2)B(O)O1,Activity,Klebsiella pneumoniae [21],inactive
same,MEC,[22],0.15 µg/mL
O=C(O)C[C@@H]1CC[C@H](NC(=O)Cc2ccncc2)B(O)O1,Activity,Klebsiella pneumoniae [21],inactive
same,MEC,[22],0.15 µg/mL
O=C(O)C[C@@H]1CC[C@H](NC(=O)c2ccccc2)B(O)O1,Activity,Klebsiella pneumoniae [21],inactive
same,MEC,[22],0.3 µg/mL
CO/N=C(\C(=O)N[C@H]1CC[C@@H](CC(=O)O)OB1O)c1csc(N)n1 (stereo in doubt),Activity,Klebsiella pneumoniae [21],inactive
same,MEC,[22],1.25 µg/mL
C[C@@H](O)[C@H]1C(=O)N2C(C(=O)[O-])=C(SC3Cn4cnc[n+]4C3)[C@H](C)[C@H]12 (stereo partly drawn) [BIAPENEM],MIC,Escherichia coli [1],8 µg/mL
same,MIC,Klebsiella pneumoniae [2],8 µg/mL
same,MIC,Klebsiella pneumoniae [3],64 µg/mL
same,MIC,Klebsiella oxytoca [4],4 µg/mL
same,MIC,Klebsiella pneumoniae [5],16 µg/mL
same,MIC,Klebsiella pneumoniae [6],32 µg/mL
same,MIC,Klebsiella pneumoniae [7],16 µg/mL
same,MIC,Enterobacter cloacae,8 µg/mL
same,MIC,Klebsiella pneumoniae [8],8 µg/mL
same,MIC,Klebsiella pneumoniae [9],4 µg/mL
same,deltalog10CFU,Klebsiella pneumoniae [23],0.88
same,MIC,Klebsiella oxytoca [10],8 µg/mL
O=C(O)[C@H]1/C(=C/CO)O[C@@H]2CC(=O)N21 [CLAVULANIC ACID],pKi,[24],4.39
same,pKi,[25],≥ 7.41
same,pKi,[26],7.70
same,pKi,[27],2.96
same,pKi,[28],7.57
same,pKi,[29],3.07
C[C@@H](O)[C@H]1C(=O)N2C(C(=O)O)=C(SCCNC=N)C[C@H]12 [IMIPENEM ANHYDROUS],MIC,Escherichia coli [1],8 µg/mL
same,MIC,Klebsiella pneumoniae [2],8 µg/mL
same,MIC,Klebsiella pneumoniae [3],64 µg/mL
same,MIC,Klebsiella oxytoca [4],8 µg/mL
same,MIC,Klebsiella pneumoniae [5],16 µg/mL
same,MIC,Klebsiella pneumoniae [6],32 µg/mL
same,MIC,Klebsiella pneumoniae [7],16 µg/mL
same,MIC,Enterobacter cloacae,8 µg/mL
same,MIC,Klebsiella pneumoniae [8],4 µg/mL
same,MIC,Klebsiella pneumoniae [9],4 µg/mL
same,MIC,Klebsiella oxytoca [10],4 µg/mL
C[C@@H](O)[C@H]1C(=O)N2C(C(=O)O)=C(S[C@@H]3CN[C@H](C(=O)N(C)C)C3)[C@H](C)[C@H]12 [MEROPENEM],MIC,Escherichia coli [1],4 µg/mL
same,MIC,Klebsiella pneumoniae [2],8 µg/mL
same,MIC,Klebsiella pneumoniae [3],> 64 µg/mL
same,deltalog10CFU,Klebsiella pneumoniae [30],1.41
same,MIC,Klebsiella oxytoca [4],4 µg/mL
same,MIC,Klebsiella pneumoniae [6],8 µg/mL
same,MIC,Klebsiella pneumoniae [7],64 µg/mL
same,MIC,Enterobacter cloacae,8 µg/mL
same,MIC,Klebsiella pneumoniae [8],4 µg/mL
same,MIC,Klebsiella pneumoniae [9],4 µg/mL
same,MIC,Klebsiella oxytoca [10],4 µg/mL
C[C@]1(Cn2ccnn2)[C@H](C(=O)O)N2C(=O)C[C@H]2S1(=O)=O [TAZOBACTAM],pKi,[24],5.80
same,pKi,[25],9.40
same,pKi,[26],8.30
same,pKi,[27],5.96
same,pKi,[28],9.00
same,pKi,[29],6.15
